Where a chain is given by its changes, count along the chain named.
How the values were obtained:
Conditions in all cases: stereoisomer not certain
OR8D2 (Homo sapiens) = biological target: T1, OR8D2 (Homo sapiens) (UniProt Q9GZM6)
T1 sequence (whole entry): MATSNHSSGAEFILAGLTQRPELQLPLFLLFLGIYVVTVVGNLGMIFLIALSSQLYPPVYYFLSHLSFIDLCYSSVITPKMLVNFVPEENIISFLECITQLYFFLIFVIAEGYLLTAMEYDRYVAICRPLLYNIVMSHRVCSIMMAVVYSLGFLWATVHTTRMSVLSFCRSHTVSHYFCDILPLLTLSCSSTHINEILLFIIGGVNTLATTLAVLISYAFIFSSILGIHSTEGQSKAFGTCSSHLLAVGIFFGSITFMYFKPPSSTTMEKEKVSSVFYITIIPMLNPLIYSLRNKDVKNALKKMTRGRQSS
Outline: (§1)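 Assay methods differ from source to source, frequently being transient luciferase assays in mammalian cell lines. For each receptor–molecule pair, the label responsive (active) applies when the original authors judged the measured signal statistically different from baseline, and non-responsive (inactive) applies otherwise.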

OR8D4 (Homo sapiens) = biological target: T2, OR8D4 (Homo sapiens) (UniProt Q8NGM9)
T2 sequence (whole entry): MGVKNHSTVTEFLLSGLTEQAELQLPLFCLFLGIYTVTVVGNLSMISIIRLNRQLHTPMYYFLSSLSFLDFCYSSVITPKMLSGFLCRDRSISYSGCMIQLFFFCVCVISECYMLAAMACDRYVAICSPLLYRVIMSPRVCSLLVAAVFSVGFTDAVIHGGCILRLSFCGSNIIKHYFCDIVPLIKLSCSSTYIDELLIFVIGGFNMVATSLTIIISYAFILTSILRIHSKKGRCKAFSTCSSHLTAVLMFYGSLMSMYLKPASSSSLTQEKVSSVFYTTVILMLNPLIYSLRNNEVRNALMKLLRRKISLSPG
Outline: as §1

OR8G1 (Homo sapiens) = biological target: T3, OR8G1 (Homo sapiens) (UniProt Q15617)
T3 sequence (whole entry): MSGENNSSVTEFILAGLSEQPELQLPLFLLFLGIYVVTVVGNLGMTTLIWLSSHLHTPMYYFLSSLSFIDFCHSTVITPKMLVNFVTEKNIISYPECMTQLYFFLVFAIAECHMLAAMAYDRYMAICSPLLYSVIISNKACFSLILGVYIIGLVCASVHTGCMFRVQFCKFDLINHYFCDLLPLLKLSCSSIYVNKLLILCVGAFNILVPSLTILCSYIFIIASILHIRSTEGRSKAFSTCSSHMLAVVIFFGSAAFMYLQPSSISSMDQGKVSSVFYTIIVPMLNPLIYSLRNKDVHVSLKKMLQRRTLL
Outline: as §1

OR8G5 (Homo sapiens) = biological target: T4, OR8G5 (Homo sapiens) (UniProt Q8NG78)
T4 sequence (whole entry): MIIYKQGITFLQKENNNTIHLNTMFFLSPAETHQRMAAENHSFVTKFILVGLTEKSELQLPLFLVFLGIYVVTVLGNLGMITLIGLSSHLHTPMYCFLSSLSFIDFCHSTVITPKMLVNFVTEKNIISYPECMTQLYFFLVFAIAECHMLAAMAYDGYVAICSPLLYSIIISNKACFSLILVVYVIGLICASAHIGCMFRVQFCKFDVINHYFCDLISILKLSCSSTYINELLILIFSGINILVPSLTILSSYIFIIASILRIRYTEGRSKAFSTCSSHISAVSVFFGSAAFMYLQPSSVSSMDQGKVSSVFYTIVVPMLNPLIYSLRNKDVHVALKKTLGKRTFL
Outline: as §1

OR8H1 (Homo sapiens) = biological target: T5, OR8H1 (Homo sapiens) (UniProt Q8NGG4)
T5 sequence (whole entry): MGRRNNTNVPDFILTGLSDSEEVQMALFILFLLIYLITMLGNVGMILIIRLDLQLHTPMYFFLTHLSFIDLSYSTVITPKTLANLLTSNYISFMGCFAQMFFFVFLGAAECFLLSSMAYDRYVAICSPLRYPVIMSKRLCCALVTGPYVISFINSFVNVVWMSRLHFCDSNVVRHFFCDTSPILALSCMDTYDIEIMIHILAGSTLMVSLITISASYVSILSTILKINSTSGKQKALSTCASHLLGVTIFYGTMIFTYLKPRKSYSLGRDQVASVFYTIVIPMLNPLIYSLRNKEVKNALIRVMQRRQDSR
Outline: as §1

OR8H2 (Homo sapiens) = biological target: T6, OR8H2 (Homo sapiens) (UniProt Q8N162)
T6 sequence (whole entry): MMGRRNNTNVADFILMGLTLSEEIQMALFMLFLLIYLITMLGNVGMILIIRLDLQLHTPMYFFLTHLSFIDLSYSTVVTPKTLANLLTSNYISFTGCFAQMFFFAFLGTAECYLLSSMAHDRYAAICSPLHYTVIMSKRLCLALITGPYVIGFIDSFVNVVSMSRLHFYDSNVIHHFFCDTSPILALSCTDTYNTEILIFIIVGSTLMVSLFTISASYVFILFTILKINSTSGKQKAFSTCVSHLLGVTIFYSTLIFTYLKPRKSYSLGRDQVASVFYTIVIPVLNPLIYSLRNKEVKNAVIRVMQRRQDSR
Outline: as §1

OR8H3 (Homo sapiens) = biological target: T7, OR8H3 (Homo sapiens) (UniProt Q8N146)
T7 sequence (whole entry): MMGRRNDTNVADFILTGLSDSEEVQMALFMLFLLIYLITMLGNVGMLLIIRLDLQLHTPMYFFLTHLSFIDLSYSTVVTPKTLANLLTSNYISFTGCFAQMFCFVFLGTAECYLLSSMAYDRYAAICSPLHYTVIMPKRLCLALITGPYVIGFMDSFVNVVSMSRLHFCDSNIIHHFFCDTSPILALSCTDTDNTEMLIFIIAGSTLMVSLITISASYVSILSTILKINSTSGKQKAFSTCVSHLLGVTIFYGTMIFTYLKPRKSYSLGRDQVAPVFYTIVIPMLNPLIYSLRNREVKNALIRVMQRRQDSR
Outline: as §1

OR8I2 (Homo sapiens) = biological target: T8, OR8I2 (Homo sapiens) (UniProt Q8N0Y5)
T8 sequence (whole entry): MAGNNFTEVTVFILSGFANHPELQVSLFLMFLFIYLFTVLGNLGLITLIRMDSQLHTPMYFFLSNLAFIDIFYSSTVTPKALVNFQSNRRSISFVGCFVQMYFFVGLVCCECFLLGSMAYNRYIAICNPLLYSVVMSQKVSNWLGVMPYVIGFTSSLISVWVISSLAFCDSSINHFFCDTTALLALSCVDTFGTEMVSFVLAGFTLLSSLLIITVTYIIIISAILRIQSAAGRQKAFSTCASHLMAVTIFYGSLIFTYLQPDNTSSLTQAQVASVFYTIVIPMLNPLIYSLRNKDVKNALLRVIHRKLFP
Outline: as §1

OR8J1 (Homo sapiens) = biological target: T9, OR8J1 (Homo sapiens) (UniProt Q8NGP2)
T9 sequence (whole entry): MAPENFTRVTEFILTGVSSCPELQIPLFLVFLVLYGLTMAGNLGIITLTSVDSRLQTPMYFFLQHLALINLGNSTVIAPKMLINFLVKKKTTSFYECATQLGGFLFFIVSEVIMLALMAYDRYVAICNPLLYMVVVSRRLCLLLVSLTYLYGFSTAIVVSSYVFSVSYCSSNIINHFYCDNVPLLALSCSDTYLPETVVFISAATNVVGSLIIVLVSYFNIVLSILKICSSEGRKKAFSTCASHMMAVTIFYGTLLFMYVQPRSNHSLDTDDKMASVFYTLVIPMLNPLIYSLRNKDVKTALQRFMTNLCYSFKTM
Outline: as §1

OR8J3 (Homo sapiens) = biological target: T10, OR8J3 (Homo sapiens) (UniProt Q8NGG0)
T10 sequence (whole entry): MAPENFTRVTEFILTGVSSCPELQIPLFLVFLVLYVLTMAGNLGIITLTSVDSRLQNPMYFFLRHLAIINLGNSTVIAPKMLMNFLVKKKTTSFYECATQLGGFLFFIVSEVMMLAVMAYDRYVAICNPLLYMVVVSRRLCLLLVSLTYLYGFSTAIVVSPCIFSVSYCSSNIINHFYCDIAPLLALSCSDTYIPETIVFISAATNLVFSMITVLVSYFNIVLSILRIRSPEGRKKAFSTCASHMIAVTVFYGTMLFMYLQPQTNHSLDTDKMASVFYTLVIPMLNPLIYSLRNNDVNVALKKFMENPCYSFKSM
Outline: as §1

OR8K1 (Homo sapiens) = biological target: T11, OR8K1 (Homo sapiens) (UniProt Q8NGG5)
T11 sequence (whole entry): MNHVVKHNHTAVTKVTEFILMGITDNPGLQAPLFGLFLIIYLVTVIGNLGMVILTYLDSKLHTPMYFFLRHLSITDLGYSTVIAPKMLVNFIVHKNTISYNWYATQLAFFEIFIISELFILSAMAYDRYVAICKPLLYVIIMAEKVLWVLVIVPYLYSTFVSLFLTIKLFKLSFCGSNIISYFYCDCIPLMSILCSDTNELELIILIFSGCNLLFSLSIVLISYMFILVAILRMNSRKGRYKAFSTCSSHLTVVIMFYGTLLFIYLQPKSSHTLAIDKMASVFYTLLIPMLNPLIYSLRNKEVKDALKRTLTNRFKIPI
Outline: as §1

OR8K3 (Homo sapiens) = biological target: T12, OR8K3 (Homo sapiens) (UniProt Q8NH51)
T12 sequence (whole entry): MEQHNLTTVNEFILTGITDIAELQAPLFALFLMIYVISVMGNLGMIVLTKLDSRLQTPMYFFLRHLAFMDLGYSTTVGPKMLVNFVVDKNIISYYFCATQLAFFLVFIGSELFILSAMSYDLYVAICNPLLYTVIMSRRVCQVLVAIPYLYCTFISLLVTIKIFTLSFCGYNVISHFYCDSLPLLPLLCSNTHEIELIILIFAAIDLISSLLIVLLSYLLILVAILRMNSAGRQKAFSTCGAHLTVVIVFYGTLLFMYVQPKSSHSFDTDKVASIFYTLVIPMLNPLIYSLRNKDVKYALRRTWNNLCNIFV
Outline: as §1

OR8K5 (Homo sapiens) = biological target: T13, OR8K5 (Homo sapiens) (UniProt Q8NH50)
T13 sequence (whole entry): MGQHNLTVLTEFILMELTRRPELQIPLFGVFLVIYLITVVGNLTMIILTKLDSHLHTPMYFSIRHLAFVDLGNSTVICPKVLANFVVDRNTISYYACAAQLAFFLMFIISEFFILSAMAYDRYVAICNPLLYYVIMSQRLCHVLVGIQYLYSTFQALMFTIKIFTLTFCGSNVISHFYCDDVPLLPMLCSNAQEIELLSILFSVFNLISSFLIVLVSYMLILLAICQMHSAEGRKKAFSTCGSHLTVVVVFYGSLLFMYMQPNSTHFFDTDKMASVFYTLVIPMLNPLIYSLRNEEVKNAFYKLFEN
Outline: as §1

OR8S1 (Homo sapiens) = biological target: T14, OR8S1 (Homo sapiens) (UniProt Q8NH09)
T14 sequence (whole entry): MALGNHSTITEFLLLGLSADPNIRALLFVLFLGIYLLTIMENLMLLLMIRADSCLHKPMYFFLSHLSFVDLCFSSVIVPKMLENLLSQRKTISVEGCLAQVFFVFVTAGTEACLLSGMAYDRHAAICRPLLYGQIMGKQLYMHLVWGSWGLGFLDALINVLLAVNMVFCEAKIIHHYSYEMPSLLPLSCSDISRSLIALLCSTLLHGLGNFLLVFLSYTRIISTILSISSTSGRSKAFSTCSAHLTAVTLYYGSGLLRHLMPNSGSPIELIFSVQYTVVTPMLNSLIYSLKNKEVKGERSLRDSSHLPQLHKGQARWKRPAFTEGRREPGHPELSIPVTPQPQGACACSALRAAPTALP
Outline: as §1

OR8J2 (Homo sapiens) = OR8J2 (Homo sapiens) (UniProt Q8NGG1)
Outline: as §1

OR8D4 C120Y R133K = tested on: T15, OR8D4 C120Y R133K
T15 sequence (whole entry): T2 sequence (whole entry) with C120Y, R133K
Outline: as §1

OR8H2 H120Y Y169C V284M = tested on: T16, OR8H2 H120Y Y169C V284M
T16 sequence (whole entry): T6 sequence (whole entry) with H120Y, Y169C, V284M
Outline: as §1

OR8H3 = tested on: T17, OR8H3
T17 sequence (whole entry): T7 sequence (whole entry) with P137S
Outline: as §1

OR8J1 = tested on: T18, OR8J1
T18 sequence (whole entry): T9 sequence (whole entry) with Y120C
Outline: as §1

OR8J3 E4V = tested on: T19, OR8J3 E4V
T19 sequence (whole entry): T10 sequence (whole entry) with E4V
Outline: as §1

Measured: odorant receptor agonist call

Chain of OR8J2 (Homo sapiens) (Q8NGG1 whole entry): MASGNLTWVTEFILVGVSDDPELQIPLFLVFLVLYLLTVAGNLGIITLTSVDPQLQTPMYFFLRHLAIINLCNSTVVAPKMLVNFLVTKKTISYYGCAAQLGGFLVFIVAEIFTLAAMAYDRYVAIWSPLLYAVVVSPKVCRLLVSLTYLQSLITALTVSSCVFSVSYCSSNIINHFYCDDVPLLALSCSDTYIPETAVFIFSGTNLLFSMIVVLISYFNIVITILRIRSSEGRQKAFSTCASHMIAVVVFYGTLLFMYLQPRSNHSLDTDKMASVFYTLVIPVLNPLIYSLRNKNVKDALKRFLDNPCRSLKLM

CCCCCC(=O)C(C)C(C)=O (stereo not given)
not listed: OR8J2 (Homo sapiens) | OR8D4 C120Y R133K | OR8H2 H120Y Y169C V284M | OR8H3 | OR8J1 | OR8J3 E4V
inactive: all other assays above

CC(=O)c1c(C)c([N+](=O)[O-])c(C(C)(C)C)c([N+](=O)[O-])c1C
not listed: OR8D4 C120Y R133K | OR8H2 H120Y Y169C V284M | OR8H3 | OR8J1 | OR8J3 E4V
inactive: all other assays above

CCCCC(S)C(C)CO (stereo not given)
not listed: OR8J2 (Homo sapiens) | OR8D4 C120Y R133K | OR8H2 H120Y Y169C V284M | OR8H3 | OR8J1 | OR8J3 E4V
inactive: all other assays above

CCCCCCC=CCCC=O
not listed: OR8J2 (Homo sapiens)
inactive: all other assays above

CCCC(S)CCOC(C)=O (stereo not given)
not listed: OR8J2 (Homo sapiens)
inactive: all other assays above

CC1CCCCCCCCCCCCC(=O)C1 (stereo not given)
not listed: OR8D4 C120Y R133K | OR8H2 H120Y Y169C V284M | OR8H3 | OR8J1 | OR8J3 E4V
inactive: all other assays above

CC(CO)CS (stereo not given)
not listed: OR8J2 (Homo sapiens) | OR8D4 C120Y R133K | OR8H2 H120Y Y169C V284M | OR8H3 | OR8J1 | OR8J3 E4V
inactive: all other assays above

O=c1ccc2ccccc2o1
inactive: OR8K5 (Homo sapiens)

CC1=C(O)C(=O)C(C)O1 (stereo not given)
not listed: OR8J2 (Homo sapiens)
inactive: all other assays above

Source: the M2OR odorant receptor database
